Experimental data as given in publication PMC6301001 (Cancer chemotherapy and pharmacology, 2015).
Where “and” joins values, the source holds several entries; their conditions need not be identical. Equal entries are not always repeated. Entries after “also recorded” stand apart in the source; their conditions may differ. Where two headings read alike, the source gives them in different places.

Columns and labels:
[1] = type: in vivo, rhesus monkeys (Macaca mulatta)
Procedure, shortened: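 Three adult male rhesus monkeys with an implanted fourth-ventricular CSF catheter/reservoir, sedated with ketamine (10 mg/kg IM), then given a single 7 mg/kg oral dose by nasogastric tube. CSF (0.3 ml) sampled at 0–10, 24 and 48 h, then in a repeat study on days 0–64. Total drug by HPLC/MS/MS (LLOQ 0.1 ng/ml). Non-compartmental analysis: observed Cmax; trapezoidal AUC0–inf; t1/2 = 0.693/terminal rate constant; penetration = CSF/plasma AUC0–inf.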

[2] = tested on: U251 xenografts injected into the hind limb; conditions: cited from earlier work
[3] = type: in vivo, rhesus monkeys (Macaca mulatta); conditions: single oral dose 7 mg/kg; for Cl: plasma clearance
Procedure, shortened: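 Single 7 mg/kg oral dose by nasogastric tube under ketamine sedation to three adult male rhesus monkeys (10.5–14.7 kg) fitted with central venous ports. Blood sampled at 0–10, 24 and 48 h, then on days 0–64; plasma held at –80 °C. Total drug by HPLC/MS/MS after acetonitrile precipitation with miltefosine internal standard; standards 0.001–10 µg/ml; LLOQ 1 ng/ml. Non-compartmental: observed Cmax/Tmax, trapezoidal AUC0–inf, t1/2 = 0.693/k, Cl = dose/AUC0–inf.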

[4] = cited from earlier work
[5] = tested on: human tumor cell lines; conditions: wide variety of human tumor cell lines; reported range; cited from earlier work
[6] = adult patients with solid tumors, cited from earlier work
[7] = tested on: glioma cell lines; conditions: cited from earlier work
[8] = tested on: mouse model of DIPG in which the PI3Kinase/Akt pathway is activated; conditions: genetically engineered mouse model of DIPG; cited from earlier work
[9] = CSF, individual NHP, single oral dose 7 mg/kg, 7 mg/kg

CCCCCCCCCCCCCCCCCCOP(=O)([O-])OC1CC[N+](C)(C)CC1 [Perifosine]
t 1/2 ([1]; CSF terminal half-life, individual NHP, single oral dose 7 mg/kg, 7 mg/kg): 146 h and 277 h and 350 h
Cmax [1, 9]: 1.85 ng/mL and 4.39 ng/mL and 4.57 ng/mL
Tmax [1, 9]: 63.6 h and 235.3 h and 235.4 h
AUC ([1]; CSF, individual NHP, single oral dose 7 mg/kg, T = 0 to infinity, 7 mg/kg): 1.031 µg·h/mL and 3.44 µg·h/mL and 2.89 µg·h/mL
maximum measured CSF concentration ([1]; CSF, mean of 3 NHP, single oral dose 7 mg/kg, molar equivalent): 7.8 nM
CSF AUC ([1]; CSF, median (range) of 3 NHP, single oral dose 7 mg/kg): 6358 (2266–7568) nM/h
Cmax in the CSF in initial experiments ([1]; CSF, oral 7.0 mg/kg, collection up to 48 h, 7 mg/kg): had not been reached by 48 h; also recorded: has not been reached by 48 h
time to maximum CSF concentration ([1]; CSF, single oral dose 7 mg/kg, 7 mg/kg): > 7 days and 7 days
Kp ([1]; male, rhesus monkey, CSF, po, 7 mg/kg): 0.0016
AUCCSF:AUCPl (ratio of CSF to plasma exposure) ([1]; mean of 3 NHP, single oral dose 7 mg/kg): .0016
time levels were measurable in both plasma and CSF ([1]; plasma and CSF, after a single oral dose): > 2 months
CSF concentrations relative to plasma concentrations (fold less) ([1]; single oral dose 7 mg/kg): 1000 fold
activity in vivo in mice bearing U251 xenografts [2]: demonstrated activity
Cl ([3]; individual NHP, 7 mg/kg): 77.6 mL/h and 36.5 mL/h and 63.3 mL/h
Cl ([3]; mean (range) of 3 NHP): 59.1 mL/h
T 1/2 ([3]; plasma terminal half-life, individual NHP, 7 mg/kg): 193 h and 170 h
AUC ([3]; plasma, individual NHP, T = 0 to infinity, 7 mg/kg): 2139 µg·h/mL and 1137 µg·h/mL
Cmax ([3]; plasma, individual NHP, sampling to 64 days, 7 mg/kg): 8800 ng/mL and 5300 ng/mL
time plasma concentrations remained >1 µM ([3]; plasma): > 28 days
tolerability in early phase clinical trials [4]: relatively well tolerated
single-agent responses in patients ([4]; renal cell carcinoma, sarcoma and Waldenstroms macroglobulinemia, Phase I and Phase II): single-agent objective responses have been reported
IC.50 [5]: .09 to 9.2 µg/mL
terminal half-life in humans ([6]; 50–350 mg/day orally for 3 weeks): 105 h
plasma half-lives ([6]; oral dose): 80 to 116 h
time of peak plasma concentrations ([6]; oral dose): 8 to 24 h
activity in vitro against glioma cell lines [7]: demonstrated activity
activity in mouse model of pontine glioma [8]: absent activity; also recorded: lacked activity; also recorded: no activity was observed
